Assay results pooled from the literature.
Each line is one published result; the experiments were not run side by side.
Target: Voltage-gated inwardly rectifying potassium channel KCNH2 (KCNH2, Homo sapiens, UniProt Q12809)

`Cc1ccc(OCC(=O)N[C@@H](Cc2c[nH]c3ccccc23)C(=O)OC(C)C)cc1` gave an IC50 of > 50 µM (ion current, inhibitor, patch clamp; HEK293).
With `C=CCn1c(=O)c2cnc(Nc3ccc(N4CCN(C)CC4)cc3)nc2n1-c1ccc2c(n1)[C@@](O)(CC)CC2` the IC50 was > 30 µM (ion current, inhibitor).
`Cc1ccc2c(c1)C(=O)[C@]1(O)CCN(c3ccc4nc(C)ccc4c3)C1=N2` has an IC50 of 5.4 µM (ion current, inhibitor).
The IC50 of `N=C(CC(O)c1cc2c(F)cc(F)cc2c2cc(C(F)(F)F)ccc12)Nc1ccc(Br)cc1` (centres unmarked) is reported as 1.95 µM (ligand displacement, FP).
`CCOC(=O)C1=C(CN2CCC[C@@H]2C(=O)Nc2ccc(B(O)O)cc2)NC(c2nccs2)=N[C@H]1c1ccc(F)cc1Br` has an IC50 of 6.54 µM (ion current, inhibitor, patch clamp; HEK293; pH 7.4).
The IC50 of `CC(C)(C)c1sc2ncnc(Oc3c(F)cccc3OC(F)(F)F)c2c1-c1ccc(Cl)cc1` is reported as ~28 µM (ion current, inhibitor, patch clamp).
With `FC(F)(F)CN1CC(n2cc(Oc3ccn4nc(Cl)cc4n3)cn2)C1` the IC50 was > 30 µM (ion current, inhibitor, patch clamp).
With `NC/C(=C\F)COc1cccc(Cn2c(=S)[nH]c(=O)c3[nH]cnc32)c1` the IC50 was > 100 µM (ion current, inhibitor).
